Data as given in ChEMBL document CHEMBL1133478, “Discovery of potent cyclic pseudopeptide human tachykinin NK-2 receptor antagonists” (J Med Chem, 2000).
Bridge positions count the residues as written; N and C are the ends. Square brackets hold non-standard residues; d marks the D form. Peptide text beside a SMILES is read from it. * marks the point of attachment. NH(β-GlcNAc) = CC(=O)N[C@@H]1[C@@H](O)[C@H](O)[C@@H](CO)O[C@H]1N*; Dap = NC[C@H](N)C(=O)O

Assays:
[1] = system: Substance-K receptor (Oryctolagus cuniculus); assay: In Vitro evaluation for the functional activity towards Tachykinin receptor 2
[2] = target: T1, Substance-K receptor (Homo sapiens, UniProt P21452); assay: Binding affinity towards Tachykinin receptor 2
T1 sequence (P21452 whole entry): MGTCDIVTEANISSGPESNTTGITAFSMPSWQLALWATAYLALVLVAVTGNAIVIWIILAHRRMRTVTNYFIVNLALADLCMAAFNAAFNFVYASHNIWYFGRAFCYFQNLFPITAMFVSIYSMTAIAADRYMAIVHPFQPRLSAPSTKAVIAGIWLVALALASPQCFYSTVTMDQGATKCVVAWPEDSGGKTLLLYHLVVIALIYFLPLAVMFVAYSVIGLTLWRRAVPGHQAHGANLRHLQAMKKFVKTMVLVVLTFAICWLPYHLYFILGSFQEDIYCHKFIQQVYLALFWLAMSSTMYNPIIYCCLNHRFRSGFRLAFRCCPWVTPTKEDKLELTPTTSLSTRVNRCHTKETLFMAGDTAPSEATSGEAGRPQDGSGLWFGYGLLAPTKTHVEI
In short: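 Competition binding at human NK-2 receptor expressed in CHO cells, radioligand [125I]NKA. pKi computed with EBDA then LIGAND; mean of 2–6 experiments, each run in duplicate.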

[3] = target: T2, Substance-K receptor (Cavia porcellus) (UniProt Q64077)
T2 sequence (whole entry): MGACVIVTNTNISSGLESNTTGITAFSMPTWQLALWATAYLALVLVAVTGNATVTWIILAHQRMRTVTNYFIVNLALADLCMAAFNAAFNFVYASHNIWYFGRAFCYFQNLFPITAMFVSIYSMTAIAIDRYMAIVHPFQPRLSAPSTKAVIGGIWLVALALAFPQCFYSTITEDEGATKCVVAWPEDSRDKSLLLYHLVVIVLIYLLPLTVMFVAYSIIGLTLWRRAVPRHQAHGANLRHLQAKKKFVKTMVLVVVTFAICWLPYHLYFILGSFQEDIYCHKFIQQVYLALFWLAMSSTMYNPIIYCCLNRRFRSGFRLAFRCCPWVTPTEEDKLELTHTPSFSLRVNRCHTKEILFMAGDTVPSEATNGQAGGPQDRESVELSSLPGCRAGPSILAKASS

[4] = target: Substance-P receptor (Cavia porcellus) (UniProt P30547)
[5] = target: T3, Neuromedin-K receptor (Cavia porcellus) (UniProt P30098)
T3 sequence (whole entry): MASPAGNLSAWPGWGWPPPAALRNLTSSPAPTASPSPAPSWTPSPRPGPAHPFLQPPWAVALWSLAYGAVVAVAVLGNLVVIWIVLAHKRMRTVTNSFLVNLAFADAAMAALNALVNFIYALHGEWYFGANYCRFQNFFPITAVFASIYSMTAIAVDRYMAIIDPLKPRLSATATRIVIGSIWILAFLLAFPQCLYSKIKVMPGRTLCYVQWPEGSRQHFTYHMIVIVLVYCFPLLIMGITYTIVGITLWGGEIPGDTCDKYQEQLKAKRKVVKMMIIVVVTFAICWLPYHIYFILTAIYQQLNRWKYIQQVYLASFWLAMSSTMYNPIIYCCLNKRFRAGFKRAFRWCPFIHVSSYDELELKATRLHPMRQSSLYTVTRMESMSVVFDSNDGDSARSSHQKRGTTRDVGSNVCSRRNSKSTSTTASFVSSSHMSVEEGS

Chain of Substance-P receptor (Cavia porcellus) (P30547 whole entry): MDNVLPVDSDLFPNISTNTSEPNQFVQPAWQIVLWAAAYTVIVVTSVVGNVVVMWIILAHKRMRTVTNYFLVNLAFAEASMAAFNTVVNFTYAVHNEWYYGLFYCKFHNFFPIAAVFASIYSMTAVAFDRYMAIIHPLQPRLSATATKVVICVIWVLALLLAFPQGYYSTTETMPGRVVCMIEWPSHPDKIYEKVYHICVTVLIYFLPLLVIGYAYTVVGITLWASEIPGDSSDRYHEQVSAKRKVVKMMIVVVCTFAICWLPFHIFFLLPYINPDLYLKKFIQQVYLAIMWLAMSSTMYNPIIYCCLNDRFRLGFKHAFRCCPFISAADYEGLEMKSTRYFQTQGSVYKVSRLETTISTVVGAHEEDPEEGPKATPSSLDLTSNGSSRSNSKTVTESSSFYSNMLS

SMILES | pKb [1] | Ki [2] [µM] | pKB [3] | pKB [4] | pKB [5]
COc1ccc(CC2CNC(=O)CCC(=O)N[C@@H](Cc3c[nH]c4ccccc34)C(=O)N[C@@H](Cc3ccccc3)C(=O)N2)cc1 (some centres not stated) | 7.1 | 0.01 | – | – | –
O=C1CCC(=O)N[C@@H](Cc2c[nH]c3ccccc23)C(=O)N[C@@H](Cc2ccccc2)C(=O)N[C@H](Cc2ccc(Cl)c(Cl)c2)CN1 | 8.1 | 0.0001 | – | – | –
O=C1CCC(=O)N[C@@H](Cc2c[nH]c3ccccc23)C(=O)N[C@@H](Cc2ccccc2)C(=O)NCCN1 | 6.3 | 1.26 | – | – | –
O=C1CC(Cc2ccccc2)C(=O)NCCNC(=O)[C@H](Cc2ccccc2)NC(=O)[C@H](Cc2c[nH]c3ccccc23)N1 (mixture of isomers) | 6.1 | 0.794 | – | – | –
O=C1CCC(=O)N[C@@H](Cc2c[nH]c3ccccc23)C(=O)N[C@@H](Cc2ccccc2)C(=O)N[C@H](Cc2ccc(F)c(F)c2)CN1 | 7.8 | 0.00158 | – | – | –
O=C1CCC(=O)NC(Cc2c[nH]c3ccccc23)C(=O)N[C@@H](Cc2ccccc2)C(=O)N[C@H](Cc2ccccc2)CN1 (single isomer, unassigned) | – | 0.002 | 7.8 | 5.7 | 6.1
O=C1CCC(=O)N[C@H](Cc2ccccc2)CNC(=O)[C@H](Cc2ccccc2)NC(=O)C(Cc2c[nH]c3ccccc23)N1 (single isomer, unassigned) | 5.4 | 1.26 | – | – | –
O=C1CCC(=O)N[C@@H](Cc2c[nH]c3ccccc23)C(=O)N[C@@H](Cc2ccccc2)C(=O)N[C@H](Cc2ccc(C(F)(F)F)cc2)CN1 | 7.1 | 0.02 | – | – | –
O=C1CCC(=O)N[C@@H](Cc2c[nH]c3ccccc23)C(=O)N[C@@H](Cc2ccccc2)C(=O)N[C@H](Cc2ccc3ccccc3c2)CN1 | 7 | 0.00794 | – | – | –
O=C1CCC(=O)N[C@@H](Cc2c[nH]c3ccccc23)C(=O)N[C@@H](Cc2ccccc2)C(=O)N[C@H](CCc2ccccc2)CN1 | 6.5 | 0.01 | – | – | –
O=C1CCC(=O)N[C@@H](Cc2c[nH]c3ccccc23)C(=O)N[C@@H](Cc2ccccc2)C(=O)NC(Cc2ccccc2)CN1 (some centres not stated) | – | 1.26 | – | – | –
O=C1CCC(=O)N[C@@H](Cc2c[nH]c3ccccc23)C(=O)N[C@@H](Cc2ccccc2)C(=O)NC[C@H](Cc2ccccc2)N1 | 5.5 | 1.26 | – | – | –
O=C1CCC(=O)N[C@@H](Cc2c[nH]c3ccccc23)C(=O)N[C@@H](Cc2ccccc2)C(=O)N[C@H](CC2CCCCC2)CN1 | 6.5 | 0.316 | – | – | –
CSCC[C@@H]1NC(=O)[C@H](CC(C)C)NC(=O)[C@@H]2CNC(=O)C[C@H](NC1=O)C(=O)N[C@@H](Cc1c[nH]c3ccccc13)C(=O)N[C@@H](Cc1ccccc1)C(=O)N2 (cyclo(DWF[Dap]LM); lactam 1-4) | 8.1 | 0.000631 | – | – | –
CC(=O)N[C@@H]1[C@@H](O)[C@H](O)[C@@H](CO)O[C@H]1NC(=O)C[C@@H]1NC(=O)[C@H](CC(C)C)NC(=O)[C@@H]2CNC(=O)C[C@H](NC1=O)C(=O)N[C@@H](Cc1c[nH]c3ccccc13)C(=O)N[C@@H](Cc1ccccc1)C(=O)N2 (cyclo(D(NH(β-GlcNAc))DWF[Dap]L); lactam 2-5) | – | 0.00251 | – | – | –
O=C1CC(Cc2ccccc2)C(=O)N[C@@H](Cc2c[nH]c3ccccc23)C(=O)N[C@@H](Cc2ccccc2)C(=O)NCCN1 (mixture of isomers) | 5.7 | 0.631 | – | – | –
